# Test results from ChEMBL document CHEMBL1255448, “The 6-aminoquinolone WC5 inhibits human cytomegalovirus replication at an early stage by interfering with the transactivating activity of viral immediate-early 2 protein” (Antimicrob Agents Chemother, 2010).
# Activity calls are given as the source filed them. The calls are words filed in the database; no cut-off is given here.
# Legend:
# Human betaherpesvirus 5 [1] = test: Antiviral activity against 0.1 MOI human cytomegalovirus AD169 infected in human U373-MG cells expressing UL112/113-EGFP reporter assessed as inhibition of EGFP expression after 48 hrs of infection by confocal fluorescence microscopy; type: functional, organism-based; details: U-373MG ATCC
# Method in brief: (§1)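 Stable U373-MG reporter cells were seeded on coverslips at 3×10^5 per well and infected with AD169 at MOI 0.1 or 0.5. They were then treated with 50 µM drug, 5 µM fomivirsen (also given 1 h before and during infection) or 0.2% DMSO. At 48 h p.i. cells were fixed in 4% paraformaldehyde for 15 min, and EGFP-positive cells were counted by confocal microscopy at 20×.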
# Human betaherpesvirus 5 [2] = test: Antiviral activity against 0.1 MOI human cytomegalovirus AD169 infected in human cells expressing UL54-EGFP reporter assessed as inhibition of IE2 transactivating activity after 48 hrs of infection by confocal fluorescence microscopy
# [3] = Inhibition of human cytomegalovirus DNA polymerase catalytic subunit UL54/UL44 assessed as incorporation of [3H]dTTP; set-up: species or system Human betaherpesvirus 5
# Method in brief: (§2)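 Filter-based assay with purified baculovirus-expressed UL54 catalytic subunit, alone or with UL44 accessory subunit. Incorporation of [3H]dTTP into poly(dA)-oligo(dT)12-18 template-primer was measured across serial compound dilutions, with FOS as control. Means ± standard deviations from four independent experiments.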
# [4] = Selectivity index, ratio of CC50 for human HFF to EC50 for human cytomegalovirus AD169
# Method in brief: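 Selectivity index is CC50 from the HFF MTT assay divided by EC50 from the AD169 plaque reduction assay in HFF.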
# Human betaherpesvirus 5 [5] = test: Antiviral activity against 0.5 MOI human cytomegalovirus AD169 infected in human U373-MG cells expressing UL112/113-EGFP reporter assessed as inhibition of EGFP expression after 48 hrs of infection by confocal fluorescence microscopy; type: functional, organism-based; details: U-373MG ATCC; method in brief: as §1
# Human betaherpesvirus 5 [6] = test: Antiviral activity against human cytomegalovirus AD169 infected in human HFF assessed as virus yield reduction; type: functional, organism-based; details: Human betaherpesvirus 5, AD169
# Human betaherpesvirus 5 [7] = test: Antiviral activity against human cytomegalovirus AD169 in human HFF assessed as reduction of viral entry into fibroblast after 2 hrs at 37 degC; details: Human betaherpesvirus 5, AD169, 2 h
# Human betaherpesvirus 5 [8] = test: Antiviral activity against human cytomegalovirus AD169 in human HFF assessed as reduction of viral attachment to fibroblast at 4 degC; type: functional, organism-based
# Method in brief: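 Prechilled HFF monolayers received 100 PFU AD169 together with graded compound or heparin control for 2 or 4 h at 4°C. Cells were washed with cold PBS, overlaid with compound-free 0.6% methylcellulose medium and kept 10 days at 37°C. Plaques were stained with crystal violet and counted. Three experiments were run in duplicate; mean ± SD.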
# [9] = Inhibition of human cytomegalovirus DNA polymerase catalytic subunit UL54 assessed as incorporation of [3H]dTTP; set-up: species or system Human betaherpesvirus 5; method in brief: as §2
# Human betaherpesvirus 5 [10] = test: Antiviral activity against 0.1 MOI human cytomegalovirus AD169 infected in human HFF assessed as virus yield reduction by yield reduction assay; type: functional, organism-based; details: Human betaherpesvirus 5, AD169
# Human betaherpesvirus 5 [11] = test: Antiviral activity against 0.1 MOI human cytomegalovirus AD169 infected in human U373-MG cells expressing UL54-EGFP reporter assessed as inhibition of EGFP expression after 48 hrs of infection by confocal fluorescence microscopy; type: functional, organism-based; details: U-373MG ATCC; method in brief: as §1
# Human betaherpesvirus 5 [12] = test: Antiviral activity against human cytomegalovirus AD169 infected in human HFF assessed as inhibition of plaque formation by plaque reduction assay; type: functional, organism-based; details: Human betaherpesvirus 5, AD169
# Method in brief: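 Plaque reduction against AD169 in HFF. EC50 is the concentration giving 50% inhibition of plaque formation, reported as mean ± SD of at least three independent experiments run in duplicate.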
# Human betaherpesvirus 5 [13] = test: Antiviral activity against 0.1 MOI human cytomegalovirus AD169 infected in human HFF assessed as inhibition of immediate early phase UL123 mRNA expression after 16 hrs by RT-PCR analysis; type: functional, organism-based
# Method in brief: (§3)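 HFF seeded at 6×10^5 per well, infected with AD169 at MOI 0.1 PFU/cell, then given 50 µM drug or 0.2% DMSO. ActD 5 µg/ml, CHX 75 µg/ml and FOS 750 µM served as IE, E and L transcription controls. Total RNA was taken at 16 and 48 h p.i.; 1 µg was reverse-transcribed with random hexamers and MuLV RT. PCR used UL122/UL123 (IE), UL54/UL84 (E) and UL55/UL75 (L) primers with a β-actin control, and products were read on ethidium bromide agarose gels.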
# Human betaherpesvirus 5 [14] = test: Antiviral activity against 0.01 MOI human cytomegalovirus AD169 infected in human HFF assessed as virus yield reduction by yield reduction assay; type: functional, organism-based; details: Human betaherpesvirus 5, AD169
# Human betaherpesvirus 5 [15] = test: Antiviral activity against 0.1 MOI human cytomegalovirus AD169 infected in human HFF assessed as inhibition of immediate early phase P86 protein expression after 24 hrs by Western blot analysis; type: functional, organism-based
# Method in brief: (§4)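 HFF infected with HCMV AD169 at MOI 0.1 PFU/cell, treated with 50 µM compound or 0.2% DMSO. ActD 5 µg/ml, CHX 75 µg/ml and FOS 750 µM served as controls. Harvests at 24, 48 and 72 h p.i. were lysed in NP-40 buffer, then SDS-PAGE and PVDF blotting. Probes were anti-IE1/IE2 (p72/p86) MAb or anti-UL55, then HRP secondary and ECL. β-actin reprobe was the internal control.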
# Human betaherpesvirus 5 [16] = test: Antiviral activity against 0.1 MOI human cytomegalovirus AD169 infected in human HFF assessed as inhibition of late phase UL55 protein expression after 72 hrs of infection by Western blot analysis; type: functional, organism-based; method in brief: as §4
# Human betaherpesvirus 5 [17] = test: Antiviral activity against 1 MOI human cytomegalovirus AD169 infected in human HFF assessed as virus yield reduction by yield reduction assay; type: functional, organism-based; details: Human betaherpesvirus 5, AD169
# Human betaherpesvirus 5 [18] = test: Antiviral activity against 1 MOI human cytomegalovirus AD169 infected in human HFF assessed as inhibition of viral replication up to 30 hrs post infection
# Human betaherpesvirus 5 [19] = test: Antiviral activity against 0.1 MOI human cytomegalovirus AD169 infected in human cells expressing UL112/113-EGFP reporter assessed as inhibition of IE2 transactivating activity after 48 hrs of infection by confocal fluorescence microscopy
# Human betaherpesvirus 5 [20] = test: Antiviral activity against 0.1 MOI human cytomegalovirus AD169 infected in human HFF assessed as inhibition of early phase UL84 mRNA expression after 16 hrs by RT-PCR analysis
# Human betaherpesvirus 5 [21] = test: Antiviral activity against 0.1 MOI human cytomegalovirus AD169 infected in human HFF assessed as inhibition of immediate early phase UL122 mRNA expression after 16 hrs by RT-PCR analysis; type: functional, organism-based; method in brief: as §3
# Human betaherpesvirus 5 [22] = test: Antiviral activity against 0.1 MOI human cytomegalovirus AD169 infected in human HFF assessed as inhibition of early phase UL54 mRNA expression after 16 hrs by RT-PCR analysis
# Human betaherpesvirus 5 [23] = test: Antiviral activity against 0.1 MOI human cytomegalovirus AD169 infected in human HFF assessed as inhibition of immediate early phase P72 protein expression after 24 hrs by Western blot analysis; type: functional, organism-based; method in brief: as §4
# Human betaherpesvirus 5 [24] = test: Antiviral activity against 0.5 MOI human cytomegalovirus AD169 infected in human U373-MG cells expressing UL54-EGFP reporter assessed as inhibition of EGFP expression after 48 hrs of infection by confocal fluorescence microscopy; type: functional, organism-based; details: U-373MG ATCC; method in brief: as §1
compound,measurement,setting,value
Nc1cc2c(=O)c(C(=O)O)cn(C3CC3)c2cc1N1CCN(c2ccccn2)CC1,inhibition,Human betaherpesvirus 5 [1],Active
same,inhibition,Human betaherpesvirus 5 [2],Active
same,IC50,[3],> 100 µM
same,Selectivity Index,[4],479
same,inhibition,Human betaherpesvirus 5 [5],Active
same,EC50,Human betaherpesvirus 5 [6],8.6 µM
same,EC50,Human betaherpesvirus 5 [7],> 25 µM
same,Activity,Human betaherpesvirus 5 [8],inactive
same,IC50,[9],> 100 µM
same,EC90,Human betaherpesvirus 5 [10],34.7 µM
same,inhibition,Human betaherpesvirus 5 [11],Active
same,EC50,Human betaherpesvirus 5 [12],0.9 µM
same,inhibition,Human betaherpesvirus 5 [13],inactive
same,EC90,Human betaherpesvirus 5 [14],8.5 µM
same,inhibition,Human betaherpesvirus 5 [15],inactive
same,inhibition,Human betaherpesvirus 5 [16],Active
same,EC90,Human betaherpesvirus 5 [17],51.9 µM
same,Activity,Human betaherpesvirus 5 [18],Active
same,inhibition,Human betaherpesvirus 5 [19],Active
same,inhibition,Human betaherpesvirus 5 [20],Active
same,inhibition,Human betaherpesvirus 5 [21],inactive
same,inhibition,Human betaherpesvirus 5 [22],Active
same,inhibition,Human betaherpesvirus 5 [23],inactive
same,inhibition,Human betaherpesvirus 5 [24],Active
